≈ marks a conversion by molar mass, not a printed value.
Experiments:
[1] = system: S. pneumoniae; assay: Broth microdilution MIC, S. pneumoniae; assay type: cell-based; conditions: Streptococcus pneumoniae, 24 h, read-out: MIC, Bacteria, S. pneumoniae
Procedure, shortened: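 S. pneumoniae clinical isolate, from paediatric community-acquired pneumonia. CLSI M7-A7 broth microdilution in Mueller Hinton broth with 2.5% lysed sheep blood, inoculum about 2 × 10^8 CFU/mL. Serial test-compound dilutions, 37°C for 24 h. MIC was the lowest concentration suppressing visible growth.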

[2] = system: MetRS2; conditions: cited from earlier work

MIC [1] [µg/mL]	Structure (SMILES)	Activity towards MetRS2 [2]
0.0625 (≈ 0.179 µM)	CC1(C)S[C@@H]2[C@H](NC(=O)[C@H](N)c3ccccc3)C(=O)N2[C@H]1C(=O)O [Ampicillin, reference compound]	–
–	C=C(F)c1sc(CNCCCNc2cc(O)c3ccccc3n2)c(C)c1Br [REP8839]	no activity

Reference: publication PMC3747510 (Scientific Reports, 2013)
